Legend:
[1] = Cytotoxicity against human HOSEC cells assessed as reduction in cell viability at 10 uM incubated for 48 hrs by MTT assay; type: cell-based; settings: hose
In short: (§1)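 Cells plated at 3~5 × 10^3 per well and allowed 24 h before exposure to compound or DMSO (negative control) for 48 h. A2780/T and KB-VIN were grown in DMEM/F12 with 10% FBS, and HUVEC, HOSEC and T29 in RPMI-1640 with 10% FBS, all at 37 °C under 5% CO₂. MTT was added for 4 h, formazan dissolved in DMSO and absorbance read at 490 nm. Inhibition was calculated relative to DMSO and blank.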

HUVEC = experiment: Cytotoxicity against human HUVEC cells assessed as reduction in cell viability at 10 uM incubated for 48 hrs by MTT assay; type: cell-based
In short: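 Cells plated at 3~5 × 10^3 per well and allowed 24 h before exposure to compound or DMSO (negative control) for 48 h. MTT was added for 4 h, formazan dissolved in DMSO and absorbance read at 490 nm. Inhibition was calculated relative to DMSO and blank.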

[2] = Reversal of multidrug resistance activity in P-gp overexpressing human A2780T cells assessed as potentiation of PTX-induced cytotoxicity by measuring reversal ratio at 10 uM incubated for 48 hrs in presence of paclitaxel by MTT assay; type: functional, A2780/Taxol
In short: (§2)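 Resistant cells were plated at 3~5 × 10^3 per well, given 24 h, then co-treated with test compound plus a range of anticancer drug concentrations (PTX for A2780/T, VCR for KB-VIN, cisplatin for A2780/CDDP) or DMSO for 48 h. Read-out was by MTT, 4 h at 37 °C, with absorbance at 490 nm. Reversal ratio = IC50 (drug alone) / IC50 (drug with compound).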

[3] = Cytotoxicity against human T29 cells assessed as reduction in cell viability at 10 uM incubated for 48 hrs by MTT assay; type: cell-based; settings: t29, 48 h; in short: as §1
A2780/Taxol = experiment: Cytotoxicity against human A2780T cells assessed as reduction in cell viability at 10 uM incubated for 48 hrs by MTT assay; type: cell-based; in short: as §1
[4] = Reversal of multidrug resistance activity in P-gp overexpressing human KB-VIN cells assessed as potentiation of VCR-induced cytotoxicity by measuring reversal ratio at 10 uM incubated for 48 hrs in presence of VCR by MTT assay; type: functional; in short: as §2
[5] = Cytotoxicity against human KB-VIN cells assessed as reduction in cell viability at 10 uM incubated for 48 hrs by MTT assay; type: cell-based; in short: as §1
[6] = Reversal of multidrug resistance activity in human A2780/CDDP cells assessed as potentiation of CDDP-induced cytotoxicity by measuring reversal ratio at 10 uM incubated for 48 hrs in presence of CDDP by MTT assay; type: functional; in short: as §2

SMILES	Activity [1]	Activity (HUVEC)	Ratio [2]	Activity [3]	Activity (A2780/Taxol)	Ratio [4]	Activity [5]	Ratio [6]
CCc1cc(=O)c2ccc(OC)c(COC(=O)c3ccc(C(C)(C)C)cc3)c2o1	Non-Toxic	Non-Toxic	158	Non-Toxic	Toxic	–	–	–
CCc1cc(=O)c2ccc(OC)c(COC(=O)c3cc(OC)c(OC)c(OC)c3)c2o1	Non-Toxic	Non-Toxic	537	Non-Toxic	Non-Toxic	424	Non-Toxic	0.81
CCCc1ccc(C(=O)OCc2c(OC)ccc3c(=O)cc(CC)oc23)cc1	Non-Toxic	Non-Toxic	36	Non-Toxic	Toxic	–	–	–
CCc1cc(=O)c2ccc(OC)c(COC(=O)Cc3cc(OC)c(OC)c(OC)c3)c2o1	Non-Toxic	Non-Toxic	54	Non-Toxic	Toxic	–	–	–
CCc1cc(=O)c2ccc(OC)c(COC(=O)c3c(F)cccc3F)c2o1	Non-Toxic	Non-Toxic	43	Non-Toxic	Non-Toxic	–	–	–
CCOc1ccc2c(=O)cc(CC)oc2c1COC(=O)c1ccc(C#N)cc1	Non-Toxic	Non-Toxic	20	Non-Toxic	Toxic	–	–	–
CCc1cc(=O)c2ccc(OC(C)C)c(COC(=O)/C=C/c3ccc(OC)cc3)c2o1	Non-Toxic	Non-Toxic	490	Non-Toxic	Non-Toxic	342	Non-Toxic	0.97
CCOc1ccc2c(=O)cc(CC)oc2c1COC(=O)c1cc(OC)c(OC)c(OC)c1	Non-Toxic	Non-Toxic	457	Non-Toxic	Non-Toxic	248	Non-Toxic	1.05
CCc1cc(=O)c2ccc(OC)c(COC(=O)c3ccc(Cl)c([N+](=O)[O-])c3)c2o1	Toxic	Non-Toxic	14	Toxic	Non-Toxic	–	–	–
CCc1cc(=O)c2ccc(OC)c(COC(=O)/C=C/c3ccc(Cl)cc3)c2o1	Non-Toxic	Non-Toxic	53	Non-Toxic	Non-Toxic	–	–	–
CCc1cc(=O)c2ccc(OC)c(COC(=O)c3cccc(N(C)C)c3)c2o1	Non-Toxic	Non-Toxic	484	Non-Toxic	Non-Toxic	234	Non-Toxic	0.81
CCc1cc(=O)c2ccc(OC)c(COC(=O)c3cccc(OC)c3)c2o1	Non-Toxic	Non-Toxic	147	Non-Toxic	Non-Toxic	–	–	–
CCOc1ccc2c(=O)cc(CC)oc2c1COC(=O)c1cc(OC)c(OC)cc1OC	Non-Toxic	Non-Toxic	457	Non-Toxic	Non-Toxic	–	–	0.88
CCc1cc(=O)c2ccc(OC)c(COC(=O)c3ccc(OC)c(OC)c3)c2o1	Non-Toxic	Non-Toxic	260	Non-Toxic	Toxic	105	Non-Toxic	–
CCc1cc(=O)c2ccc(OC)c(COC(=O)c3ccc(Cl)cc3Cl)c2o1	Non-Toxic	Non-Toxic	126	Non-Toxic	Non-Toxic	–	–	–
